Data: ChEMBL document CHEMBL1131498, “Design, synthesis, and evaluation of the multidrug resistance-reversing activity of D-glucose mimetics of hapalosin” (J Med Chem, 1998)
Converted amounts (≈) assume the structure as drawn.

Experiments:
Settings in all cases: Homo sapiens
HL-60 [1] = test: Effective concentration against HL-60/ADR cells using MRP-mediated MDR assay using 2 nM vincristine which results in 50% of the cells being killed in the presence of particular cytotoxic drug.; assay type: functional, cell-based
Procedure, shortened: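 Human promyelocytic leukemia HL-60/ADR cells (MRP-expressing, no P-gp) given varying compound concentrations plus 2 nM vincristine for 48 h. Survival by MTS tetrazolium metabolism (CellTiter AQueous); % killed as decrease vs control cultures. Triplicates, mean ± SD; approximate concentration (μg/mL) giving 50% kill.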

HL-60 [2] = test: Inhibitory concentration against HL-60/ADR cells using MRP-mediated MDR assay using 2 nM vincristine which inhibits cell proliferation by 20% in the absence of particular cytotoxic drug; assay type: functional
Procedure, shortened: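 HL-60/ADR leukemia cells (MRP-expressing) exposed 48 h to varying compound concentrations alone, PBS replacing vincristine. Viability by MTS tetrazolium metabolism (CellTiter AQueous), % decrease vs controls. Triplicates, mean ± SD; approximate concentration (μg/mL) inhibiting proliferation by 20%.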

MCF7 [3] = test: Effective concentration against MCF-7/ADR cells using P-gp-mediated MDR assay using 25 nM actinomycin D which results in 50% of the cells being killed in the presence of particular cytotoxic drug.; assay type: functional, cell-based
Procedure, shortened: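 MCF-7/ADR cells (from NCI, grown in RPMI 1640 + 10% FBS, 50 μg/mL gentamycin) seeded at ~15% confluency, 24 h recovery, then eight doses of compound with 25 nM actinomycin D for 48 h. Survival by sulforhodamine B staining; % killed as decrease in binding vs ethanol solvent controls. Triplicates, mean ± SD; approximate concentration (μg/mL) giving 50% kill read from curves.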

MCF7 [4] = test: Inhibitory concentration against MCF-7/ADR cells using P-gp-mediated MDR assay using 25 nM actinomycin D which inhibit cells proliferation by 20% in the absence of particular cytotoxic drug; assay type: functional
Procedure, shortened: (§1)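 MCF-7/ADR cells (from NCI, RPMI 1640 + 10% FBS, 50 μg/mL gentamycin) seeded at ~15% confluency, 24 h attachment, then eight doses of compound alone (PBS in place of actinomycin D) for 48 h. Sulforhodamine B staining; % kill vs ethanol solvent controls. Triplicates, mean ± SD; approximate concentration (μg/mL) giving 20% growth inhibition.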

MCF7 [5] = test: Inhibitory concentration against MCF-7/ADR cells using P-gp-mediated MDR assay using 25 nM actinomycin D which inhibits cell proliferation by 20% in the absence of particular cytotoxic drug; assay type: functional; procedure, shortened: as §1

Row | SMILES | EC50 (HL-60 [1]) [mg/L] | IC20 (HL-60 [2]) [mg/L] | EC50 (MCF7 [3]) [mg/L] | IC20 (MCF7 [4]) [mg/L] | IC20 (MCF7 [5]) [mg/L]
1 | CCCCCCCO[C@@H]1[C@@H](OCc2ccccc2)[C@@H](OCc2ccccc2)O[C@H](CC(C)C)[C@H]1OC | 18 | > 20 | > 20 | > 20 | 
2 | CCCCCCCO[C@@H]1[C@@H](O)[C@@H](OCc2ccccc2)O[C@H](CC(C)C)[C@H]1O | 3.5 | > 20 | 6 | 12 (≈ 30.4 µM) | 
3 | CCCCCCCO[C@@H]1[C@@H](O)[C@@H](OCc2ccccc2)O[C@H](CC(C)C)[C@H]1OCc1ccc(OC)cc1 | 1.8 | > 20 | 4 | 12 (≈ 23.3 µM) | 
4 | CCCCCCCO[C@@H]1[C@@H](OCc2ccccc2)[C@@H](OCc2ccccc2)O[C@@H]2CO[C@@H](c3ccc(OC)cc3)O[C@@H]12 | 2.5 | > 20 | > 20 | > 20 | 
5 | CCCCCCCO[C@@H]1[C@@H](O)[C@@H](OCc2ccccc2)O[C@H](CC(C)C)[C@H]1OC | 10 | > 20 | 7 | 20 (≈ 49 µM) | 
6 | CCCCCCCO[C@@H]1[C@@H](OCc2ccccc2)[C@@H](OCc2ccccc2)O[C@H](CC(C)C)[C@H]1OCc1ccc(OC)cc1 | > 20 | > 20 | > 20 | > 20 | 
7 | CCCCCCCO[C@@H]1[C@@H](O)[C@@H](OCc2ccccc2)O[C@H](CO)[C@H]1O | 10 | > 20 | > 20 | > 20 | 
8 | CCCCCCCO[C@@H]1[C@@H](OCc2ccccc2)[C@@H](OCc2ccccc2)O[C@H](C=C(C)C)[C@H]1OCc1ccc(OC)cc1 | > 20 | > 20 | > 20 | > 20 | 
9 | CCCCCCCO[C@@H]1[C@@H](OCc2ccccc2)[C@@H](OCc2ccccc2)O[C@H](C=O)[C@H]1OCc1ccc(OC)cc1 | 1.5 | 1.8 (≈ 3.12 µM) | 4 | 5 (≈ 8.67 µM) | 
10 | CCCCCCCO[C@@H]1[C@@H](OCc2ccccc2)[C@@H](OCc2ccccc2)O[C@H](CO)[C@H]1OCc1ccc(OC)cc1 | 1.7 | 6 (≈ 10.4 µM) | 3 | 6 (≈ 10.4 µM) | 
11 | CCCCCCCO[C@@H]1[C@@H](O)[C@@H](OCc2ccccc2)O[C@@H]2CO[C@@H](c3ccc(OC)cc3)O[C@@H]12 | 2.5 | > 20 | 2.5 | 12 (≈ 24.7 µM) | 
12 | CCCCCCCO[C@H]1[C@H](O)[C@@H](CC(C)C)O[C@H](OCc2ccccc2)[C@@H]1OCc1ccccc1 | 2.5 | > 20 | 6 | 10 (≈ 20.6 µM) | 
13 | CCCCCCC[C@H]1OC(=O)C[C@@H](O)[C@H](Cc2ccccc2)N(C)C(=O)[C@H](C(C)C)OC(=O)[C@H]1C [HAPALOSIN] | 0.7 | 6 (≈ 12.3 µM) | 1 |  | 6 (≈ 12.3 µM)
14 | COc1ccc(CCN(C)CCCC(C#N)(c2ccc(OC)c(OC)c2)C(C)C)cc1OC (stereo unspecified) [VERAPAMIL] | 1.8 | > 20 | 1 | > 20 | 
